Glyco luc inh – blocks N-linked glycosylation in D54 reporter cells | D54 ERlucT glycosylation luciferase reporter, 24 h; percent of 100 nM tunicamycin response | reporter increase, % at 12.5 µM | 360,000 tested, 0.23% active | AID 588692;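 active = mean luciferase reporter signal, scaled so untreated is 0 and the glycosylation-blocking control 100, at or above a set limit in every replicate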;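 also: luciferase carries N-glycosylation sites so blocking glycosylation raises the light; 0% = median of neutral control wells and 100% = median of 100 nM tunicamycin wells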
ALR H2O2 inh – blocks human ALR sulfhydryl oxidase activity | P55789 | purified ALR, DTT oxidation, H2O2 HRP-luminol luminescence | inhibition, % (concentration not given with the values) | 290,000 tested, 3.8% active | AID 485317;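 active = mean replicate inhibition above about 79%, with every replicate also reaching it, limit read from the data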
Target sequence (P55789 whole entry, looked up): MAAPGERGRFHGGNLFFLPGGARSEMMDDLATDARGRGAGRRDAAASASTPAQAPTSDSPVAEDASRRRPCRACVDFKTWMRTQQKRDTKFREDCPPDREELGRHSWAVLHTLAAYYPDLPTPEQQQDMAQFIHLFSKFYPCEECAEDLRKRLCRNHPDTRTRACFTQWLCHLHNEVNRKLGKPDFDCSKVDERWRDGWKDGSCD
T cell HTS – T cell immune modulation candidate. 2C CD8+ T cell-vesicle binding, flow cytometry; active compounds read low. response (vesicle binding), % at 7 µM. 330,000 tested, 0.068% active. AID 2052;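 active = response, share of CD8 T cells binding vesicles, and their 90th percentile fluorescence all below set limits, cut at about 80% in these data, passing the limit was not always enough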;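 also: values below 100% mean blocked vesicle binding to the CD8+ T cells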
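Read-out – percent CD8+ FL2 mean versus row control · System – murine 2C transgenic CD8+ T lymphocytes · Times – 1.5 h cell–vesicle binding at 37 °C, then 20 min icy labelling · Control set – naked vesicles low, QL9 vesicles with vehicle high · Detection – cytometric PE anti-B7-1 and Alexa647 anti-CD8 signals after 1% paraformaldehyde fixation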
An asterisk follows results filed as active; i = inactive; / = no result shown. Shown is part of a subset that was picked to be rich in hits.

SMILES	Glyco luc inh	ALR H2O2 inh	T cell HTS
Cc1oc(-c2ccccc2F)nc1CSCC(=O)NC1CCCC1	-3	-33	157
COC(=O)c1ccc2nc(-c3cccc(N)c3)cn2c1	-21	99*	599
Cc1nc(-c2cccc(NC(=O)c3cccc(S(=O)(=O)N4CCCC4)c3)c2)cs1	0	-2	262
O=C(CSCc1ccc(Cl)cc1Cl)Nc1ccc(O)cc1C(=O)O	1	98*	379
CCCCCC(=O)Nc1ccccc1N1CCOCC1	-3	99*	244
Cc1cc(N)n2ncc(-c3cccc(Br)c3)c2n1	3	-6	371
O=C(CSc1nccn1Cc1ccccc1)Nc1ccccc1	-2	100*	396
CC1(C)SC(=S)N(/N=C/c2ccc(O)cc2)C1N(O)C(=O)Nc1ccc([N+](=O)[O-])cc1 (stereo not given)	-2	81*	369
NC(=O)NC(CC(=O)OCC(=O)Nc1nnc(-c2ccccc2)o1)c1ccc(Cl)cc1 (stereo not given)	2	/	/
O=C(OCc1ccccc1)N1CCC2CC1c1cc(N3CCN(S(=O)(=O)c4cccc5ccccc45)CC3)ccc12 (stereo not given)	-1	/	/
CN(C)c1ccc(N/C=C/C(=O)c2ccccc2)cc1	-17	40	384
CC(C)(C)OC(=O)CN1C(=O)S/C(=C\c2ccc(-c3cccc(C(=O)O)c3)o2)C1=O	/	97*	193
CC(OC(=O)CC1CCCC1)C(=O)Nc1ccc(S(N)(=O)=O)cc1 (stereo not given)	0	-1	370
CNc1ccccc1-n1ccc(-c2ccccc2)n1	3	94*	488
COC(C/C=C\C(=O)[C@H](C)OCc1ccccc1)OC	5	83*	/
CCN(CC)CCNS(=O)(=O)c1ccc(C(=O)NN)cc1	0	98*	283
COc1ccccc1Nc1nn2c(=O)c3ccc(C(=O)N4CCCC(C)C4)cc3nc2s1 (stereo not given)	5	1	229
COc1ccc(-c2csc(Cc3nnc4n3CCCCC4)n2)cc1OC	0	98*	362
Cc1nnc(NC(=O)c2ccc(S(=O)(=O)N3CCCCC3C)cc2)o1 (stereo not given)	2	-3	333
N#CC(OC(=O)c1ccccc1)c1cccc([N+](=O)[O-])c1 (stereo not given)	2	/	/
Cc1oc(-c2ccc(Cl)cc2)nc1CN1CCCC(C(=O)NCCCN2CCCC2=O)C1 (stereo not given)	-2	4	245
S=c1nc(-c2cccc(Cl)c2)[nH][nH]1	2	92*	261
CCCCOC(=O)c1ccc(NC(=O)CSC2=Nc3ccccc3C3CC=NN23)cc1 (stereo not given)	-3	100*	537
CCN(CC)S(=O)(=O)c1ccc(OC)c(NC(=O)CCS(=O)(=O)Cc2ccccc2)c1	-1	-8	406
COc1ccc(Cl)cc1C=CC=Nc1ccccc1O	2	/	/
SMILES	Glyco luc inh	ALR H2O2 inh	T cell HTS
Cc1cc(C)c2nc3nc(C)c(C)cc3c(N)c2c1	95*	/	/
O=C(O)CCCC(=O)Nc1ccn(-c2ccccc2)n1	1	4	557
Cc1ccc2c(c1)c1c(n2CC(O)CN2CCOCC2)CCCC1 (stereo not given)	/	9	329
CCOc1cc(Cl)c(S(=O)(=O)NCc2cccnc2)cc1Cl	-1	-1	165
Cc1ccc2nc(-c3cccnc3)c(Nc3ccccc3C)n2c1	0	82*	378
COc1ccc(-c2cc(C(F)(F)F)n3nc(C(=O)NCc4ccco4)cc3n2)cc1	-1	0	120
Nc1ccc(C(=O)OCCc2ccccc2)cc1	-12	/	487
O=C(c1ccc2c(c1)OCO2)N1CCN(S(=O)(=O)c2ccc(Cl)cc2)CC1	1	3	247
CCOC(=O)C1(C)CCN1C(=O)c1cccc(C(F)(F)F)c1 (stereo not given)	1	/	/
O=C(COC(=O)C1CCC1)NC(=O)c1ccccc1	1	-1	0.0*
CCN1CCN(c2nc3c(c(=O)[nH]c(=O)n3C)n2CCSc2nc3ccccc3s2)CC1	2	/	153
CCN1CCN(c2cc(C)c3cc(NC(=O)CCC(=O)N4CCN(c5ccccc5)CC4)ccc3n2)CC1	-4	91*	310
C=CCn1c(=O)c2ccccc2n2c(SCc3csc(-c4ccccc4)n3)nnc12	2	99*	345
Cc1cc2cc3c(cc2nc1SCC(=O)O)CCC3	-1	98*	120
CCOc1ccc(N2C(=O)CC(Sc3n[nH]c(-c4ccccc4)n3)C2=O)cc1 (stereo not given)	4	99*	198
COc1cc(NC(=O)CSCc2ccc(Cl)cc2Cl)c(C(=O)O)cc1OC	2	73	266
CCOc1ccc(S(=O)(=O)N(C)CC(=O)NCCN2CCOCC2)cc1	0	2	215
O=C(Cc1ccc(Cl)cc1)N1CCN(c2ccccc2)CC1	0	88*	/
Cc1ccn2cc(C(=O)N3CCCC(Nc4ccc(F)cc4)C3)nc2c1 (stereo not given)	1	66	249
COc1cc(-c2nnc(CSc3nnc(Nc4ccc(Oc5ccccc5)cc4)s3)o2)cc(OC)c1OC	-5	-11	366
COc1ccc(N2CCN(C(CNC(=O)C(=O)NCc3cccnc3)c3ccco3)CC2)cc1 (stereo not given)	0	72	202
CCSc1cc(C)nc2c(-c3ccc(Cl)cc3)c(C)nn12	3	3	681
CCOC(=O)Cc1cc(=O)n2[nH]c(-c3ccc(Cl)cc3)cc2n1	1	-12	511
O=C(O)c1cccc(N/N=C/c2cccc3ccccc23)c1	-7	99*	534
O=S(=O)(c1ccc(F)cc1)c1nc(-c2ccco2)oc1NCCCn1ccnc1	-1	/	/
SMILES	Glyco luc inh	ALR H2O2 inh	T cell HTS
O=S(=O)(c1ccc(Cl)c(NC(=S)N/N=C/c2c(F)cccc2F)c1)N1CCOCC1	-3	-2	217
O=C(O)C[C@H]1c2ccc(C(F)(F)F)cc2S(=O)(=O)N1Cc1ccccc1	2	11	206
COc1cccc(CNC(=O)c2ccc(C(=O)NCc3cccc(OC)c3)cc2)c1	-1	-4	266
COc1ccc(C2c3[nH]c4ccccc4c3C[C@H]3C(=O)N(c4ccccc4C(=O)NCCN4CCOCC4)C(=O)N23)cc1 (stereo not given in full)	-2	-6	280
CC(C)(C)c1nc(SCC(=O)Nc2ccc3c(c2)OCCO3)c2ccccc2n1	2	-62	224
O=C(CN1CCCCCC1)Nc1ccccc1C(=O)Nc1ccccc1	-5	3	247
Cc1ccc(S(=O)(=O)N(C)c2ccc(OCC(=O)Nc3ccc(C(=O)N(C)C)cc3)cc2)cc1C	-1	-10	351
CC(=O)Nc1ccc(NC2CCCCC2NS(=O)(=O)c2ccc(Cl)cc2)cc1 (stereo not given)	0	99*	233
CCOC(=O)/C(=C/C=C1\Sc2ccccc2N1CC)C(C)=O	-3	88*	519
COc1ccc(CCC(=O)Nc2c(-c3ccc(N(C)C)cc3)[nH][nH]c2=O)cc1	2	/	/
O=C(O)c1ccccc1C(c1ccccc1)c1ccccc1O (stereo not given)	-9	/	/
CN(C)CCCN1c2ccccc2Sc2ccc3ccccc3c21	0	/	/
O=C(NCc1ccccc1)/C(=C\c1ccc(O)cc1)NC(=O)c1ccco1	5	97*	347
COc1ccc(NC(=O)CSc2nc(-c3ccco3)nc3cc(=O)[nH]n23)cc1Cl	0	99*	95

From PubChem BioAssay
